In publication PMC548356 (Nucleic Acids Research, 2005):
Where two headings read alike, the source gives them in different places.

Key:
Poa1p [1] = target: T1, Poa1p (Saccharomyces cerevisiae, UniProt P38218); test: Inhibition of Appr1p phosphatase activity of Poa1p; format: biochemical
T1 sequence (P38218 1-177): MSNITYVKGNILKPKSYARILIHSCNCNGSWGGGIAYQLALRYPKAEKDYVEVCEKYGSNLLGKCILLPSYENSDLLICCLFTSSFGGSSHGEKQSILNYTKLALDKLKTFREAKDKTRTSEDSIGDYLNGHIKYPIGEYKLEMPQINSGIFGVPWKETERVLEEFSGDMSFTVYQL
Method in brief: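 Candidate inhibitors were first surveyed at 10 mM under two conditions: 8 nM Poa1p with 26 nM Appr1p for 1 h, and 35 nM Poa1p with 5 μM Appr1p for 2 h. IC50 was then obtained by titrating inhibitor concentration with 35 nM Poa1p and 5 μM Appr1p for 2 h. Readout was radiolabeled Appr1p conversion, separated by TLC.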

Hal2p [2] = test: Inhibition of Appr1p phosphatase activity of Hal2p; format: biochemical, Saccharomyces cerevisiae; conditions: Appr1p well below KM; data not shown
Method in brief: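 Purified His6-Hal2p at 104 nM was mixed with 5 nM Appr1p and each potential inhibitor at 10 mM. Incubation lasted long enough to convert ~50% of substrate without inhibitor. Labeled product was resolved by PEI-cellulose TLC and quantified by phosphorimaging.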

Poa1p [3] = target: T1, Poa1p; test: KI for ADP-ribose by the method of Dixon; format: biochemical
Method in brief: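 Ap*pr1p hydrolysis by 43 nM Poa1p at four fixed Appr1p concentrations (1–25 μM) with ADP-ribose 0–300 μM. Initial-rate inverses plotted against [ADP-ribose]; resulting slopes replotted against 1/[Appr1p]. KI derived from the secondary slope (KM/(Vmax·KI)) using known KM and Vmax for Appr1p. All fits by linear regression.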

Poa1p [4] = target: T1, Poa1p; test: Appr1p phosphatase assay, steady-state kinetics of Poa1p; format: biochemical
Hal2p [5] = test: Appr1p phosphatase and pAp phosphatase assay, steady-state kinetics of Hal2p; format: biochemical, Saccharomyces cerevisiae; conditions: for Km / kcat: substrate of Hal2p, 30°C, pH 7.5
yeast crude extracts = test: Appr1p processing activity of yeast crude extracts; format: biochemical, Saccharomyces cerevisiae; conditions: for extract amount by which Appr1p is 50% processed: 17 nM Ap*pr1p, 1 h, 30°C
Method in brief: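 Yeast strains (BY4741 background: wild type, poa1, hal2, and the double deletion) were grown to A600 1.0, washed in cold water, stored at −70°C and lysed with glass beads. Extracts were assayed in 5-fold serial dilutions (starting 16, 29, 23 and 21 μg respectively) with 17 nM Ap*pr1p for 1 h at 30°C. Reactions were phenol:chloroform-treated and resolved on PEI-cellulose TLC.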

[6] = read-out: Inhibition in survey at 10 mM competitor (IC50), 10 mM competitor, 8 nM Poa1p, 26 nM Appr1p, 1 h, and 35 nM Poa1p, 5 μM Appr1p, 2 h
[7] = substrate of Poa1p, 30°C, pH 7.5, 21 nM Poa1p

Compound | IC50 (Poa1p [1]; [6]) | Inhibition of Appr1p phosphatase activity of Hal2p (in words) (Hal2p [2]) | IC50 (Poa1p [1]; 35 nM Poa1p, 5 μM Appr1p, 2 h) | further results
Nc1nc2c(ncn2[C@@H]2O[C@H](CO)[C@@H](O)[C@H]2OP(=O)(O)O)c(=O)[nH]1 [2′pG] | > 10 mM | inhibited | – | –
Nc1ncnc2c1ncn2[C@@H]1O[C@H](COP(=O)(O)OP(=O)(O)OC[C@H]2OC(O)[C@H](O)[C@@H]2O)[C@@H](O)[C@H]1O (stereo partly drawn) [ADPR, ADP-ribose] | – | inhibited | 0.03 mM | Ki (Poa1p [3]; 43 nM Poa1p, varied Appr1p and ADP-ribose (0–300 μM), Dixon plot): 0.017 mM; mode of inhibition (Poa1p [3]; plots of inverse initial rates versus inhibitor concentration): classical competitive inhibition
Nc1ncnc2c1ncn2[C@@H]1O[C@H](CO)[C@@H](O)[C@H]1OP(=O)(O)O [2′pA] | > 10 mM | – | – | –
NC(=O)c1ccc[n+]([C@H]2O[C@@H](COP(=O)([O-])OP(=O)(O)OC[C@H]3O[C@@H](n4cnc5c(N)ncnc54)[C@H](OP(=O)(O)O)[C@@H]3O)[C@H](O)[C@@H]2O)c1 [NADP] | – | inhibited | 2 mM | –
Nc1ncnc2c1ncn2[C@@H]1O[C@H](COP(=O)(O)OP(=O)(O)O)[C@@H](O)[C@H]1O [ADP] | – | – | > 10 mM | –
Nc1ncnc2c1ncn2[C@@H]1O[C@H](CO)[C@@H](OP(=O)(O)O)[C@H]1O [3′pA] | – | inhibited | > 10 mM | –
Nc1ncnc2c1ncn2[C@@H]1O[C@H](COP(=O)(O)OP(=O)(O)OC[C@H]2O[C@H](OP(=O)(O)O)[C@H](O)[C@@H]2O)[C@@H](O)[C@H]1O [Appr1p, ADP-ribose-1″-phosphate] | – | – | – | preference of Poa1p for Appr1p relative to pAp (Poa1p [4]; as measured by observed rates): at least 340 fold; kcat/KM difference in favor of Poa1p over Hal2p (Poa1p [4]; substrate Appr1p): 14 fold; lower KM of Poa1p relative to Hal2p (Poa1p [4]; substrate Appr1p): ~25 fold; Km (Poa1p [4]; [7]): 2.8 µM; kcat (Poa1p [4]; [7]): 0.0283 s⁻¹; Km (Hal2p [5]): 74 µM; kcat (Hal2p [5]): 0.0533 s⁻¹; extract amount by which Appr1p is 50% processed (yeast crude extracts; hal2-Δ extract): 1.2 µg; extract amount by which Appr1p is 50% processed (yeast crude extracts; poa1-Δ extract): 33 µg; extract amount by which Appr1p is 50% processed (yeast crude extracts; poa1-Δ, hal2-Δ double mutant extract): 20 µg; extract amount by which Appr1p is 50% processed (yeast crude extracts; wild-type extract): 1.8 µg
O=C[C@H](O)[C@H](O)[C@H](O)COP(=O)(O)O [ribose-5p, ribose 5-phosphate] | – | inhibited | – | IC50 (Poa1p [1]): > 10 mM
Nc1ncnc2c1ncn2[C@@H]1O[C@H](COP(=O)(O)OP(=O)(O)OC[C@H]2O[C@@H](n3cnc4c(N)ncnc43)[C@H](O)[C@@H]2O)[C@@H](O)[C@H]1O [AppA] | – | – | 1 mM | –
O=P(O)(O)O[C@H]1O[C@H](CO)[C@@H](O)[C@H](O)[C@H]1O [glucose-1p] | > 10 mM | – | – | –
Nc1ncnc2c1ncn2[C@@H]1O[C@H](COP(=O)(O)O)[C@@H](O)[C@H]1O [5′pA, AMP] | > 10 mM | – | – | –
O=P(O)(O)O[C@H]1O[C@H](CO)[C@@H](O)[C@H]1O [ribose-1p] | > 10 mM | – | – | –
Nc1ccn([C@@H]2O[C@H](CO)[C@@H](OP(=O)(O)O)[C@H]2O)c(=O)n1 [3′pC] | > 10 mM | – | – | –
O=C[C@H](O)COP(=O)(O)O [glyceraldehyde-3p] | > 10 mM | – | – | –
O=P(O)(O)OC[C@H]1OC(O)(CO)[C@@H](O)[C@@H]1O (stereo partly drawn) [fructose-6p] | > 10 mM | – | – | –
Nc1ccn([C@@H]2O[C@H](CO)[C@@H](O)[C@H]2OP(=O)(O)O)c(=O)n1 [2′pC] | – | – | > 10 mM | –
NC(=O)c1ccc[n+]([C@@H]2O[C@H](COP(=O)([O-])OP(=O)(O)OC[C@H]3O[C@@H](n4cnc5c(N)ncnc54)[C@H](O)[C@@H]3O)[C@@H](O)[C@H]2O)c1 [NAD] | – | – | 1.5 mM | –
Nc1nc2c(ncn2[C@@H]2O[C@H](CO)[C@@H](OP(=O)(O)O)[C@H]2O)c(=O)[nH]1 [3′pG] | > 10 mM | – | – | Inhibition of phosphatase activity remaining in poa1-Δ extract (in words) (yeast crude extracts; poa1-Δ extract, data not shown): inhibited
Nc1ncnc2c1ncn2[C@@H]1O[C@H](COP(=O)(O)O)[C@@H](OP(=O)(O)O)[C@H]1O [pAp] | > 10 mM | inhibited | – | Poa1p phosphatase activity on substrate (in words) (Poa1p [4]; conditions where a turnover of 0.005 min^−1 (0.3% of the activity with Appr1p) should be easily observed): no detectable activity; preference of Hal2p for pAp relative to Appr1p (Hal2p [5]; as measured by kcat/KM values): 10^4 fold; Km (Hal2p [5]): 0.1 µM; kcat (Hal2p [5]): 0.9 s⁻¹
